From PubChem BioAssay
CHRM5 PAM – human M5 muscarinic receptor positive allosteric modulators, primary screen, CHO-K1 cells, Fluo-8 calcium fluorescence. Muscarinic acetylcholine receptor M5 (Homo sapiens), P08912. CHO-K1 hM5, ACh EC20 PAM; 0% = ACh EC20, 100% = ACh EC100. activation, % at 3 µM. 360,000 tested, 0.3% active;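 active means activation above the run cutoff, the mean activation of all test compounds plus 3 SD, cut at about 18% in these data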
Target sequence (P08912 whole entry, looked up): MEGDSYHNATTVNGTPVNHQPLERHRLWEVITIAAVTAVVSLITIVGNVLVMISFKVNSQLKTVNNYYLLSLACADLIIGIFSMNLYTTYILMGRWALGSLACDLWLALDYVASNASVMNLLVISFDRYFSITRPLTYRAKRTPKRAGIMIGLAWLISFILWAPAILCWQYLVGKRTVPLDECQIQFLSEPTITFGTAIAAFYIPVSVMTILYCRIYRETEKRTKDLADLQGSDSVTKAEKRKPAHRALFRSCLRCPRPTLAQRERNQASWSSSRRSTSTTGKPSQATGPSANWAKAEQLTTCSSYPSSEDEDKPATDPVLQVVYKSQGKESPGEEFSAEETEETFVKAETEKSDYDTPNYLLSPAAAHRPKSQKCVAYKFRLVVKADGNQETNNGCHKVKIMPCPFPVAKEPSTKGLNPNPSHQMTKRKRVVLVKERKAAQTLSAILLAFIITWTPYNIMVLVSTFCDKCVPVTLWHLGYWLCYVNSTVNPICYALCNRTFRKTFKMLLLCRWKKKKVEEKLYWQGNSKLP
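Assay system: CHO-K1 hM5 cells. Also added: acetylcholine at EC20 concentration, added after compound. Dosing: 3 µM, single dose. Times: compound preincubation 140 s before EC20 acetylcholine addition. Signal: Fluo-8 calcium fluorescence. Measure: % activation relative to EC20 and EC100 ACh responses. Repeats: singlicate, one well per test compound.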
CHRM1 antagonist – human M1 muscarinic receptor antagonists, primary screen, CHO-K1 cells, Fluo-8 calcium fluorescence, 1536-well. 360,000 tested, 1.3% active. CHO-K1 hM1, ACh EC80 antagonist. Muscarinic acetylcholine receptor M1 (Homo sapiens), P11229. inhibition, % at 3 µM;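 active means percent inhibition above its own plate's cutoff, namely the mean of that plate's compound wells plus 3 SD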;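 further: peak over basal fluorescence ratio during 140 s after agonist addition; 0% = ACh EC80 plus DMSO and 100% = DMSO alone without agonist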
M1 ag – human M1 muscarinic receptor agonists, primary screen, Fluo-8 calcium fluorescence, CHO-K1 cells, HTS; 360,000 tested, 0.33% active; AID 588814, 2011; activation, % at 3 µM; Muscarinic acetylcholine receptor M1 (Homo sapiens), P11229; CHO-K1 hM1, agonist mode; 0% DMSO, 100% acetylcholine EC100;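 active means activation above the run's mean compound activation plus 3 SD, cut at about 16% in these data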;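 further: peak over basal fluorescence ratio within a 140 s kinetic read after compound addition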
M5 antag – human M5 muscarinic receptor antagonists, primary screen, CHO cells, Fluo-8 calcium fluorescence; AID 624040, 2012; inhibition, % at 3 µM; 360,000 tested, 0.59% active; CHO-hM5 cells, ACh EC80;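 active means inhibition above a per-plate cutoff, the mean of that plate's test compounds plus 3 SD, cut at about 27% in these data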;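 further: 0% = acetylcholine EC80 with DMSO and 100% = DMSO without agonist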
CHRM1 PAM – human M1 muscarinic receptor positive allosteric modulators, primary screen, CHO-K1 cells, Fluo-8 calcium fluorescence, 1536-well. Muscarinic acetylcholine receptor M1 (Homo sapiens), P11229. CHO-K1 hM1, ACh EC20; 0% = ACh EC20, 100% = maximal ACh. activation, % at 3 µM. 360,000 tested, 0.088% active; in the data active means activation above about 19%, passing the limit was not always enough
CHRM5 agonist – human M5 muscarinic receptor agonists, primary screen, CHO-K1 cells, Fluo-8 calcium fluorescence | CHO-K1 hM5 cells; 0% DMSO wells, 100% maximal acetylcholine response | activation, % at 3 µM | 360,000 tested, 0.19% active | AID 624037, 2012;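 active means activation above the run's mean over test compounds plus 3 SD, cut at about 23% in these data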;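 further: signal is peak over basal fluorescence ratio across the kinetic read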
Active calls of the source: *; . = no result given. Hits are enriched below; roughly 2% of the tested compounds scored in any of these assays.

SMILES	CHRM5 PAM	CHRM1 antagonist	M1 ag	M5 antag	CHRM1 PAM	CHRM5 agonist
CCN(CC)CCCCN1c2ccccc2Sc2ccccc21	-22	101*	-7	88*	-27	-4
FC(F)Oc1ccc(NC(=S)NC2CCCCCCC2)cc1	-12	34*	-6	34*	-24	1
O=C(NNC(=O)C1CC(=O)N(Cc2ccccc2)C1)c1ccc(Br)cc1 (centres undefined)	-7	14	-1	29*	-6	-5
COc1ccc(N(CC(=O)NCCc2ccccc2)C(=O)c2csnn2)cc1	-11	-12	0	32*	4	-3
O=C(CN1C(=O)CC(c2ccco2)Sc2ccccc21)Nc1ccc2c(c1)OCCO2 (centres undefined)	-13	38*	-8	9	-22	0
COC(=O)C1=CN(c2ccc(C(C)(C)C)cc2)C(N)=C(C#N)C1c1cccc2ccccc12 (centres undefined)	1	.	.	-11	.	3
COC(=O)[C@@]12C[C@@H](CC(=O)N3CCN(C(=O)c4ccco4)CC3)C(=O)N(Cc3ccccc3)C1=CCC(C)(C)C2	-5	.	.	9	.	1
CC(=O)c1c(N2CCCC2)nc(=S)n(-c2ccccc2)c1C	-4	75*	-12	5	-34	-8
CC(c1nc2ccccc2[nH]1)n1c(=O)c(-c2ccco2)nc2ccccc21 (centres undefined)	11	.	.	-5	.	3
COC(=O)C[C@@H]1C=C[C@H](NC(=O)Cc2ccccn2)[C@@H](CO)O1	-1	.	.	12	.	1
CCC(C)NC(C(=O)Nc1ccc(Cl)c([N+](=O)[O-])c1)c1ccccc1 (centres undefined)	-5	-7	-8	6	0	-2
C#CCN1C(=O)S/C(=C/C=C/c2ccc(N(C)C)cc2)C1=O	-7	47*	36*	18	-18	8
Cc1cc(C)n(-c2nc(NC(C)(C)C)nc(NC(C)(C)C)n2)n1	-2	12	-4	12	-7	-4
N#Cc1ccc(OCC(O)CN2CCC(C(O)(c3ccccc3)c3ccccc3)CC2)cc1 (centres undefined)	-14	32*	-11	10	-29	-3
COc1cc2c(C#N)c(N3CCc4ccccc4C3)nc(N)c2c(N)n1	37*	-1	1	1	4	16
CCOC(=O)C1(CC2CC2)CCN(Cc2cn(C)c3ccccc23)CC1	-10	32*	-11	10	-24	-7
CCCCCCCCCCOC(=O)Cn1c(COc2cccc(C)c2)[n+](C)c2ccccc21	-20	36*	9	19	-22	-25
CC(Oc1ccc(F)cc1)c1ccnc2nc(/N=C/N(C)C)nn12 (centres undefined)	-4	8	-11	-3	-5	-2
Cc1ccc(CS(=O)Cc2ccc(C(=O)NCc3ccccc3Cl)o2)cc1 (centres undefined)	1	39*	-4	1	-13	-3
CCCCCCCCN1C(=O)[C@H](CC(=O)NCCc2ccccc2OC)C[C@@]2(C(=O)OCC)CCC=C12	1	.	.	13	.	-3
COC(=O)CN1C(=O)COc2ccc(S(=O)(=O)N3CCCCC3)cc21	0	-7	-3	5	5	-1
CC[N+](CC)=N/N=C1\C=CC[N+]([O-])=C1	0	.	.	-6	.	1
CC12CCC(O)CC1=CCC1C2CCC2(C)C(c3ccn[nH]3)CCC12 (centres undefined)	-25	27	-2	20	-16	-5
CCN(CC)S(=O)(=O)c1ccc(SCC(=O)c2c(N)n(C3CC3)c(=O)[nH]c2=O)nc1	-2	-5	-4	2	5	1
CCC/C=C/c1ccc(CN2C(CC(C)C)C(=O)N(Cc3cn(CCOCOC)nn3)CCS2(=O)=O)cc1 (centres undefined)	3	11	-2	1	-4	0
SMILES	CHRM5 PAM	CHRM1 antagonist	M1 ag	M5 antag	CHRM1 PAM	CHRM5 agonist
CN1C(=O)C(CC(=O)Nc2ccc(F)cc2)N(NC(=O)c2cccc(F)c2)C1=S (centres undefined)	-3	50*	0	1	-9	3
CCCCNc1c(-c2ccc(OC)c(SC3CCCCC3)c2)nc2cc(C)ccn12	-13	25	-8	15	-15	-8
O=C(Nc1ccc(Cl)cc1)Nc1ccc2c(c1)OCO2	-18	36*	2	20	-14	9
COc1ccc(N=Cc2sc(O)c3ccccc23)cc1	-22	30*	30*	17	-11	3
O=C1OC(N2C(=O)CC[C@H]2C(=O)NCC2CCCO2)c2ccccc21 (some centres undefined)	4	102*	-4	8	2	4
COc1ccc(-c2c[n+](CC(=O)OC3CC(C)CCC3C(C)C)c3n2CCC3)cc1 (centres undefined)	-31	91*	-6	65*	-22	-15
Cc1ccc(C(=O)N2CCN=C2SCc2ccc([N+](=O)[O-])cc2)cc1C	-9	36*	-8	6	-22	-15
CN1CCN(CCC(=O)N2c3ccccc3Sc3ccc(C(F)(F)F)cc32)CC1	-19	42*	-7	11	-24	-6
O=C(NCCN1CCOCC1)c1ccc2c(c1)N(Cc1ccccc1)C(=O)CS2	-2	30*	-8	4	-21	-12
COc1cccc(S(=O)(=O)N(C)C[C@H]2OCc3cnnn3CCCC(=O)N([C@H](C)CO)C[C@@H]2C)c1	0	-17	-2	7	6	1
COc1ccccc1C(CNC(=O)c1ccc(NS(=O)(=O)c2ccc3c(c2)OCCO3)cc1)N(C)C (centres undefined)	-20	40*	8	7	-15	-8
CCCCOCCCNC(=O)C[C@@H]1C[C@@]2(C(=O)OCC)CCC=C2N(Cc2ccc(Cl)cc2Cl)C1=O	2	.	.	6	.	-2
CCOC(=O)[C@]12CCC=C1N(Cc1ccc3c(c1)OCO3)C(=O)[C@H](CC(=O)NCC13CC4CC(CC(C4)C1)C3)C2	2	.	.	-3	.	2
COc1ccc(CNC(=O)c2cccc3c(-c4cccnc4)coc23)cc1OC	-18	34*	4	35*	-17	9
CC(=O)c1c(N2CCCCC2)nc(=S)n(-c2ccccc2)c1C	-14	15	-7	6	-17	-8
CC(=O)N1CCc2cc(S(=O)(=O)N3CCc4ccccc43)ccc21	-9	60*	1	9	-23	-5
O=C(CCn1cnc2ccccc2c1=O)Nc1ccc2c(c1)OCCO2	25*	7	1	-8	-4	-5
